Assay results from ChEMBL document CHEMBL2021803, “Antitumor agents. 289. Design, synthesis, and anti-breast cancer activity in vivo of 4-amino-2H-benzo[h]chromen-2-one and 4-amino-7,8,9,10-tetrahydro-2H-benzo[h]chromen-2-one analogues with improved water solubility” (J Nat Prod, 2012).
Converted amounts (≈) assume the structure as drawn. The source made the active and inactive calls. The rule behind the calls is not given here.

Key:
[1] = tested on: KB; assay: Cytotoxicity against human KB cells after 72 hrs by SRB assay; assay type: functional, cell-based
[2] = Cytotoxicity against human KBVIN cells after 72 hrs by SRB assay; assay type: functional, cell-based
[3] = tested on: DU-145; assay: Cytotoxicity against human DU145 cells after 72 hrs by SRB assay; assay type: functional, cell-based
[4] = tested on: A549; assay: Cytotoxicity against human A549 cells after 72 hrs by SRB assay; assay type: functional, cell-based
[5] = tested on: SK-BR-3; assay: Cytotoxicity against human SKBR3 cells after 72 hrs by SRB assay; assay type: functional, cell-based
[6] = tested on: Mus musculus; assay: Antiproliferative activity of Brca/p53 mutant mouse mammary epithelial cells assessed as reduction in DNA synthesis at 0.1 mg, ip administered daily for 10 days by BrdU-based immunostaining method; assay type: functional
In short: (§1)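 Three-month-old mice (C57BL/6 × 129/Sv mixed background; wild-type or Brca1/p53 Cre mutant) dosed i.p. daily, 0.1 mg in 10 μL of […] DMSO stock plus 30 μL 40% PEG and 60 μL 0.9% NaCl, made fresh; vehicle controls. Paraffin sections, citrate pH 6.0 microwave retrieval 20 min, anti-BrdU 1:1000, ABC detection; BrdU-positive cells averaged over 15 ducts.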

[7] = tested on: Mus musculus; assay: Reduction in ductal branching in Brca/p53 mutant mouse mammary gland at 0.1 mg, ip administered daily for 10 days by immunostaining technique; assay type: functional; set-up: scale not given: the % may be the effect or the level left; conditions: in the assay text read “Carmine alum whole-mount staining” for “immunostaining technique”
In short: (§2)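 Three-month-old wild-type or Brca1/p53 Cre mutant mice (mixed C57BL/6 × 129/Sv) given 0.1 mg i.p. daily (DMSO stock […] diluted in 40% PEG and 0.9% NaCl at dosing); vehicle controls. Fourth-pair mammary glands whole-mounted, Carnoy's fixed 3 h, Carmine alum stained overnight. Branching points counted in three random areas totaling about 2 mm².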

[8] = tested on: Mus musculus; assay: Reduction in ductal branching in wild type mouse mammary gland at 0.1 mg, ip administered daily for 10 days by immunostaining technique; assay type: functional, organism-based; set-up: scale not given: the % may be the effect or the level left; conditions: in vivo, 240 h; in short: as §2
[9] = tested on: Mus musculus; assay: Reduction in ductal branching in Brca/p53 mutant mouse at 0.1 mg, ip administered daily for 10 days; assay type: functional, organism-based; in short: as §2
[10] = tested on: Mus musculus; assay: Induction of apoptosis in Brca/p53 mutant mouse mammary gland assessed as increase in perinuclear localization of cleaved caspase-3 at 0.1 mg, ip administered daily for 10 days by immunohistochemical staining method; assay type: functional, organism-based
In short: (§3)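 Wild-type or Brca1/p53 Cre mutant mice (C57BL/6 × 129/Sv), three months old, dosed i.p. daily with 0.1 mg in DMSO/40% PEG/0.9% NaCl (10:30:60 μL), made fresh; vehicle controls. Mammary glands fixed in 4% paraformaldehyde at 4 °C overnight, paraffin-embedded, cut into 5-μm sections. Retrieval by boiling in citrate pH 6.0, then rabbit polyclonal anti-cleaved caspase-3. Read as percentage of positive cells per duct.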

[11] = tested on: Mus musculus; assay: Induction of apoptosis in Brca/p53 mutant mouse mammary gland assessed as increase in cytoplasmic localization of cleaved caspase-3 at 0.1 mg, ip administered daily for 10 days by immunohistochemical staining method; assay type: functional, organism-based; in short: as §3
[12] = tested on: Mus musculus; assay: Antiproliferative activity of wild type mouse mammary epithelial cells assessed as reduction in DNA synthesis at 0.1 mg, ip administered daily for 10 days by BrdU-based immunostaining method; assay type: organism-based, Epithelial cell; conditions: in vivo, 240 h; in short: as §1
[13] = Solubility of the compound in water; assay type: physicochemical
[14] = tested on: Mus musculus; assay: Induction of apoptosis in wild type mouse mammary gland assessed as increase in cleaved caspase-3 at 0.1 mg, ip administered daily for 10 days by immunohistochemical staining method relative to vehicle-treated control; assay type: organism-based; conditions: in vivo, 240 h; in short: as §3
[15] = tested on: Mus musculus; assay: Induction of apoptosis in Brca/p53 mutant mouse mammary gland assessed as increase in cleaved caspase-3 at 0.1 mg, ip administered daily for 10 days by immunohistochemical staining method relative to vehicle-treated control; assay type: functional; in short: as §3

Row | SMILES | IC50 ([1]; kb) [nM] | IC50 ([2]; kbvin) [nM] | IC50 ([3]; du-145) [nM] | IC50 ([4]; a549) [nM] | IC50 ([5]; sk-br-3) [nM] | IC50 ([3]; Homo sapiens, DU-145, 72 h) [nM] | IC50 ([4]; Homo sapiens, A549, 72 h) [nM] | IC50 ([5]; Homo sapiens, SK-BR-3, 72 h) [nM] | IC50 ([1]; Homo sapiens, KB, 72 h) [nM] | IC50 ([2]; Homo sapiens, KBVIN, 72 h) [nM] | other results
1 | O=c1cc(NC2CCN(Cc3ccccc3)CC2)c2ccc3ccccc3c2o1 [listing 1 of 2 here] | > 10000 | 9400 | – | – | – | – | – | – | – | – | –
2 | O=c1cc(NC2CCN(Cc3ccccc3)CC2)c2ccc3c(c2o1)CCCC3 [listing 1 of 2 here] | 9100 | 8300 | 8300 | > 10000 | 9300 | – | – | – | – | – | –
3 | Nc1cccc(Nc2cc(=O)oc3c2ccc2ccccc23)c1 [listing 1 of 2 here] | – | – | – | – | – | 150 | 190 | 150 | 120 | 160 | –
4 | CN(C)c1ccc(Nc2cc(=O)oc3c4c(ccc23)CCCC4)cc1 [listing 1 of 2 here] | 380 | 390 | 330 | 440 | 490 | – | – | – | – | – | –
5 | Nc1cccc2c(Nc3cc(=O)oc4c3ccc3ccccc34)cccc12 [listing 1 of 2 here] | – | – | – | – | – | 150 | 160 | 200 | 160 | 150 | –
6 | COc1ccc(Nc2cc(=O)oc3c4c(ccc23)CCCC4)cc1 | – | – | – | – | – | 38 | 49 | 64 | 37 | 46 | Activity ([6]; Epithelial cell): inactive; Activity [7]: 65%; Activity [8]: 15%; Activity [9]: Active
7 | CN(C)c1ccc(Nc2cc(=O)oc3c4c(ccc23)CCCC4)cc1 [listing 2 of 2 here] | – | – | – | – | – | 470 | 540 | 770 | 720 | 540 | –
8 | Nc1ccc(Nc2cc(=O)oc3c4c(ccc23)CCCC4)cc1 [listing 1 of 3 here] | – | – | – | – | – | – | – | – | – | – | Activity ([6]; Epithelial cell): inactive; Activity [10]: Active; Activity [11]: Active; Activity [9]: Active
9 | Nc1cccc(Nc2cc(=O)oc3c4c(ccc23)CCCC4)c1 [listing 1 of 2 here] | 480 | 450 | 340 | 500 | 560 | – | – | – | – | – | –
10 | Nc1ccccc1Nc1cc(=O)oc2c3c(ccc12)CCCC3 [listing 1 of 2 here] | 7400 | 7000 | > 10000 | 8000 | 8700 | – | – | – | – | – | –
11 | COc1ccc(Nc2cc(=O)oc3c2ccc2ccccc23)cc1 | – | – | – | – | – | 110 | 170 | 130 | 110 | 130 | Activity [6]: 55%; Activity [7]: 75%; Activity [8]: 15%; Activity [12]: Non-toxic; Activity [9]: Active; solubility [13]: 0.69 µg/mL (≈ 2.17 µM)
12 | Nc1cccc(Nc2cc(=O)oc3c2ccc2ccccc23)c1 [listing 2 of 2 here] | 170 | 150 | 180 | 150 | 240 | – | – | – | – | – | –
13 | Nc1ccc(Nc2cc(=O)oc3c2ccc2ccccc23)cc1 [listing 1 of 3 here] | 48 | 47 | 49 | 54 | 53 | – | – | – | – | – | –
14 | Nc1ccc(Nc2cc(=O)oc3c4c(ccc23)CCCC4)cc1 [listing 2 of 3 here] | 69 | 65 | 66 | 62 | 85 | – | – | – | – | – | –
15 | Nc1ccc(Nc2cc(=O)oc3c2ccc2ccccc23)cc1 [listing 2 of 3 here] | – | – | – | – | – | 40 | 55 | 38 | 54 | 44 | Activity [6]: 81%; Activity [7]: 69%; Activity [8]: 15%; Activity [12]: Non-toxic; fold change (FC) [14]: 2.1; fold change (FC) [15]: 4.8; solubility [13]: 33.9 µg/mL (≈ 112 µM)
16 | Nc1ccc(Nc2cc(=O)oc3c4c(ccc23)CCCC4)cc1 [listing 3 of 3 here] | – | – | – | – | – | 53 | 58 | 74 | 56 | 53 | Activity [7]: 70%; Activity [8]: 15%; fold change (FC) [14]: 4; fold change (FC) [15]: 4.5
17 | CN(C)c1ccc(Nc2cc(=O)oc3c2ccc2ccccc23)cc1 [listing 1 of 2 here] | 470 | 410 | 300 | 590 | 270 | – | – | – | – | – | –
18 | CN(C)c1ccc(Nc2cc(=O)oc3c2ccc2ccccc23)cc1 [listing 2 of 2 here] | – | – | – | – | – | 360 | 430 | 300 | 600 | 350 | –
19 | Nc1cccc2c(Nc3cc(=O)oc4c3ccc3ccccc34)cccc12 [listing 2 of 2 here] | 210 | 170 | 180 | 240 | 240 | – | – | – | – | – | –
20 | O=c1cc(NC2CCN(Cc3ccccc3)CC2)c2ccc3ccccc3c2o1 [listing 2 of 2 here] | – | – | – | – | – | > 10000 | > 10000 | > 10000 | 8300 | 7600 | –
21 | O=c1cc(NC2CCN(Cc3ccccc3)CC2)c2ccc3c(c2o1)CCCC3 [listing 2 of 2 here] | – | – | – | – | – | 5800 | 7000 | 7700 | 6500 | 6200 | –
22 | Nc1ccccc1Nc1cc(=O)oc2c1ccc1ccccc12 [listing 1 of 2 here] | 8200 | 9000 | 8700 | 9100 | 9500 | – | – | – | – | – | –
23 | Nc1cccc(Nc2cc(=O)oc3c4c(ccc23)CCCC4)c1 [listing 2 of 2 here] | – | – | – | – | – | 440 | 400 | 480 | 440 | 470 | –
24 | Nc1ccccc1Nc1cc(=O)oc2c3c(ccc12)CCCC3 [listing 2 of 2 here] | – | – | – | – | – | 5000 | 5000 | 5200 | 4900 | 5200 | –
25 | Nc1ccccc1Nc1cc(=O)oc2c1ccc1ccccc12 [listing 2 of 2 here] | – | – | – | – | – | > 10000 | > 10000 | > 10000 | > 10000 | > 10000 | –
26 | Nc1ccc(Nc2cc(=O)oc3c2ccc2ccccc23)cc1 [listing 3 of 3 here] | – | – | – | – | – | – | – | – | – | – | Activity [10]: Active; Activity [11]: Active; Activity [9]: Active
